Screens deposited in PubChem by Broad Institute.
Compounds with a hit are over-represented: about 1.5% of the library has one in this group of screens.
CaV13 ICDI inh: Primary screen for inhibitors of IQ motif and Ca2+-dependent inactivation inhibitor domain binding in CACNA1D, Förster resonance energy transfer in living cells, …; 340,000 compounds, 0.098% hits; AID 743397; HEK cells, CFP/YFP FRET ICDI-IQ, plate reader, 10 min; percent FRET-ratio fall versus neutral wells; inhibition, % at 12.3 µM;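 active = mean replicate inhibition of at least 30% and at least 1% of replicates passing that level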
CAL PDZ FP-1: untagged CAL PDZ binding inhibitors, primary screen, biochemical, fluorescence polarization, HTS; purified CAL PDZ, TMR-peptide fluorescence polarization, 1 h; inhibition, % at 24.9 µM; 300,000 compounds, 0.92% hits; AID 602252, 2012;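 active = mean inhibition of at least 30% with at least half of replicates also reaching 30%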
Keap1 Nrf2 FP: Keap1-Nrf2 protein-protein interaction inhibitors, primary screen, biochemical, fluorescence polarization, single point. Kelch-like ECH-associated protein 1 (Homo sapiens), Q14145. Keap1 Kelch-Nrf2 peptide fluorescence polarization, 1536-well. inhibition, % at 9.4 µM. 340,000 compounds, 0.15% hits. AID 504523, 2011; in the data active = inhibition above about 12%;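 also: human Keap1 Kelch domain with fluorescein labeled Nrf2 9mer peptide probe; higher means more block of Keap1 binding to Nrf2 peptide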
Target sequence (Q14145 whole entry, looked up, the tested form may be a part): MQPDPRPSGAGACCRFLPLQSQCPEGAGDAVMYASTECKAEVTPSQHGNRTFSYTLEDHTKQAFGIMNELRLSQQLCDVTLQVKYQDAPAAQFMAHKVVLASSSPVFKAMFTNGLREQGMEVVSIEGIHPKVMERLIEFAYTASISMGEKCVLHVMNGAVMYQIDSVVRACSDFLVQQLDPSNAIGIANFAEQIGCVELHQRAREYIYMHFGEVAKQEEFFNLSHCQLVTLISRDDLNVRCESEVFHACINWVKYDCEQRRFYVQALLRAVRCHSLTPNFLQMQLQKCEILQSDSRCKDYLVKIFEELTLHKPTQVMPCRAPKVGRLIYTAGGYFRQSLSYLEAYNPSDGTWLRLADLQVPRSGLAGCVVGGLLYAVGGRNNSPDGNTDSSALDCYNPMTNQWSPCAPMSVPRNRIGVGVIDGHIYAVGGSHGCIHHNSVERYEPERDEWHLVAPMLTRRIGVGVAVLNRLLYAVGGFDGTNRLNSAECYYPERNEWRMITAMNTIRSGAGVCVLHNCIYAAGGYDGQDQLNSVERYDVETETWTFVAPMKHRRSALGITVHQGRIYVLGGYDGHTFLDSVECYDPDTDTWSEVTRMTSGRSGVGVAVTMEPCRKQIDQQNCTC
CAL PDZ FP-2: CAL PDZ peptide-binding inhibitors, primary screen, biochemical, fluorescence polarization, Cer-tagged CAL PDZ, HTS; purified CAL PDZ, TMR-peptide fluorescence polarization, 1 h; inhibition, % at 20 µM; 330,000 compounds, 0.02% hits; AID 504414, 2011;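 active = highest replicate inhibition of at least 40%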
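Control set: unlabelled peptide and DMSO controls / Material: purified CerCALP PDZ construct / Timing: 1 h incubation at room temperature before polarization reading / Doses: 20 µM, one dose / Detection: fluorescence polarization (mP)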
C-LANA FP: inhibitors of KSHV C-LANA binding to DNA, primary screen, biochemical, fluorescence polarization, FAM-LBS DNA, MBP-C-LANA, single point; inhibition, % at 9 µM; 340,000 compounds, 0.078% hits; AID 504423, 2011;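 active = highest replicate inhibition at or above 60% at 9 µM, even if other replicates fall short; inactive = all replicates below 60% inhibition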
LANA-H2A inh: blockers of LANA interaction with H2A/H2B – biochemical, FP readout, HTS, primary screen; inhibition, % (no concentration beside the values); cell-free LANA-H2A/H2B peptide, fluorescence polarization; AID 2629, 2010; 320,000 compounds, 0.6% hits; in the data active = inhibition mostly above about 10%, no sharp cut-off; inactive = mostly below about 6.7%
Of the large screens only hits and unclear results are named; the others gave an inactive call.

O=C(NCCC1=CCCCC1)C1CCC(=O)N(Cc2cccc(C(F)(F)F)c2)C1 (centres undefined)	CAL PDZ FP-1 36.1
COc1ccc(CCNc2nc(-c3ccccn3)cs2)cc1OC	CAL PDZ FP-1 49
COC(=O)c1cc2c(c3c4ccccc4n(S(=O)(=O)c4ccccc4)c13)C(=O)N(Cc1ccc(N(C)C)cc1)C2	none (no result: CAL PDZ FP-1, Keap1 Nrf2 FP, CAL PDZ FP-2, C-LANA FP, LANA-H2A inh)
Cc1ccc(C(=O)N/N=C\c2ccccn2)cn1	CAL PDZ FP-1 active
NS(=O)(=O)c1ccc(NC(=O)COC(=O)c2cnccn2)cc1	none
CN(C)S(=O)(=O)c1ccc(NC(=O)C2CC(=O)N(Cc3ccccc3)C2)cc1 (centres undefined)	none
Cc1ccccc1NC(=O)Cc1nc(COC(=O)COc2ccc(C(C)(C)C)cc2)cs1	LANA-H2A inh 17 (no result: CAL PDZ FP-1)
COc1ccccc1-c1cccc(-c2nc(C(=O)Nc3nccs3)cc3c2[C@@H](CCO)N(C(=O)CC2CC2)C3)c1	none (no result: CAL PDZ FP-1, Keap1 Nrf2 FP, CAL PDZ FP-2, C-LANA FP, LANA-H2A inh)
CC1=C/C(=C\C=C(C#N)C#N)N(C)c2ccccc21	none (no result: CAL PDZ FP-1)
Cc1sc2nc(SC3CCOC3=O)n(Cc3ccccc3)c(=O)c2c1C (centres undefined)	none
Nc1nonc1-n1nnc(C(=O)N/N=C/c2ccccn2)c1CNc1ccccc1	CAL PDZ FP-1 131.1
CCSc1nsc(NC(=O)Nc2cccc(F)c2)n1	CAL PDZ FP-1 70.4
CCN(C(=O)CN1CCCC(C)C1)c1c(N)n(Cc2ccccc2)c(=O)[nH]c1=O (centres undefined)	LANA-H2A inh 13 (no result: CAL PDZ FP-1)
C/C(CC(=O)Nc1cccnc1)=N\NC(=O)C(=O)Nc1cccc(C)c1	none
Cc1ccc([C@@H]2CC=C(C(=O)O)[C@H](c3ccccc3)N2S(=O)(=O)c2ccc(C)cc2)cc1	CAL PDZ FP-1 50
O=C(N/N=C/c1cccc(F)c1)c1c(O)c2ccccc2[nH]c1=O	LANA-H2A inh active
CCOC(=O)c1cnc2nc(C(F)(F)F)[nH]n2c1=O	CAL PDZ FP-1 103
COc1cccc(CCNC(=O)C2CCC(=O)N(Cc3cccc(OC)c3)C2)c1 (centres undefined)	none
O=C(COC(=O)Cc1ccc(Cl)cc1)NCc1ccc2c(c1)OCO2	none (no result: LANA-H2A inh)
C=CCn1c(SCC(=O)NC2CCCCC2)nnc1-c1ccccn1	CAL PDZ FP-1 122
O=S(=O)(Nc1cc2nc3ccccc3nc2n1Cc1ccccc1)c1ccc(Cl)cc1	LANA-H2A inh active
CCOc1ccc(S(=O)(=O)N2CCC(C(=O)NCc3ccncc3)CC2)cc1Cl	none
Nc1nonc1-c1nc2ccccc2n1Cc1ccc(F)cc1Cl	CAL PDZ FP-1 active
O=C(CSc1nnc(-c2ccc(Br)cc2)n1C1CCCCC1)N1CCCC1	CAL PDZ FP-1 56
CCOc1ccc(NC(=S)NC(=O)C2CCCC2)cc1	CAL PDZ FP-1 32
O=C(NNC(=O)c1n[nH]c(=O)c2ccccc12)c1ccc(Br)cc1	CAL PDZ FP-1 109
N/C(=N\OS(=O)(=O)c1ccccc1)c1ccncc1	none (no result: CaV13 ICDI inh)
COc1cccc(CN2CC(C(=O)NCCc3ccccc3C(F)(F)F)CCC2=O)c1 (centres undefined)	CAL PDZ FP-1 57.2
N#CC1=C(N)Oc2cc(N)ccc2C1c1ccc(F)cc1F (centres undefined)	CaV13 ICDI inh active
O=C(COc1ccccc1/C=C1\SC(=S)NC1=O)Nc1ccc(F)cc1	none
CC(=O)OC1C(N2CCCCC2)c2c(ccc(/C=C/C(=O)N3CCCCC3)c2O)OC1(C)C (centres undefined)	none
Cc1cc(C)c(N2C(=NC(=O)CCCC(=O)O)SC3CS(=O)(=O)CC32)c(C)c1 (centres undefined)	CAL PDZ FP-1 41
CC1CCCN(c2cccc3c2S(=O)(=O)N(Cc2cccc(F)c2)[C@@H](C)[C@H](c2ccccc2)O3)C1 (some centres undefined)	none (no result: CAL PDZ FP-1, Keap1 Nrf2 FP, CAL PDZ FP-2, C-LANA FP, LANA-H2A inh)
Cn1ncc2c(=O)[nH]nnc21	none (no result: LANA-H2A inh)
Cc1ccc2c(c1)-c1c(cnn1CC(=O)Nc1ccccc1N1CCN(C)CC1)CO2	CaV13 ICDI inh 46.0
O=C(NNC(=O)c1ccc(Cl)c(Cl)c1)c1cccnc1	CAL PDZ FP-2 91.7 (no result: CaV13 ICDI inh)
CC(Sc1nnnn1C1CC1)C(=O)Nc1cccc(S(=O)(=O)N2CCOCC2)c1 (centres undefined)	none (no result: CAL PDZ FP-1, LANA-H2A inh)
Cn1c(CNC(=O)CCNC(=O)c2cccc(Cl)c2)cc(=O)n(C)c1=O	CAL PDZ FP-1 43
C=CCn1cnnc1SCC(=O)N(C)CC1COc2ccccc2O1 (centres undefined)	CAL PDZ FP-1 48
N#Cc1cnc(NN)nc1	LANA-H2A inh 165.3 (no result: CaV13 ICDI inh)
O=C(NCCc1ccccc1)c1ccc(NC(=O)C2CC2)cc1	CAL PDZ FP-1 59 (no result: LANA-H2A inh)
Nc1nonc1-n1nnc(C(=O)N/N=C/c2ccccn2)c1-c1ccccc1	none (no result: LANA-H2A inh)
C[C@H](CO)N1C[C@H](C)[C@@H](CN(C)Cc2ccc(C(=O)O)cc2)OCCCC[C@H](C)Oc2ccc(NC(=O)CCC(F)(F)F)cc2C1=O	none (no result: CAL PDZ FP-1, Keap1 Nrf2 FP, CAL PDZ FP-2, C-LANA FP, LANA-H2A inh)
OCC1CCCCN1C(=S)NCc1ccco1 (centres undefined)	CAL PDZ FP-1 64.3
CC(C)[C@H](NC(=O)c1c(F)cccc1F)C(=O)OCC(=O)NNC(=O)c1ccccc1	none (no result: CAL PDZ FP-1, Keap1 Nrf2 FP, CAL PDZ FP-2, C-LANA FP, LANA-H2A inh)
CC(Oc1ccccc1)C(=O)NC1CC(C)(C)NC(C)(C)C1 (centres undefined)	LANA-H2A inh 17
CCOCCCNC(=O)C(NC(=O)c1ccccn1)c1ccc(C)cc1 (centres undefined)	LANA-H2A inh 12 (no result: CaV13 ICDI inh, CAL PDZ FP-2)
O=C(Nc1ccccc1)c1ccc(S(=O)(=O)NCc2ccco2)cc1	CAL PDZ FP-1 39.1
CCOC(=O)C1CCCN(C(=O)c2cc(COc3ccc(C)nc3)on2)C1 (centres undefined)	LANA-H2A inh 18
CC(=O)N1CCN(C(=O)c2c(-c3ccccc3)noc2C)CC1	LANA-H2A inh 22 (no result: CAL PDZ FP-1)
CCC1CCC(NC(=O)Nc2cccc(OC)c2)CC1 (centres undefined)	none
Nc1nc(-c2cc(O)ccc2[N+](=O)[O-])cc(-c2ccccc2)c1[N+](=O)[O-]	CaV13 ICDI inh active
O=C(O)c1ccc(CS(=O)c2cccc(C(F)(F)F)c2)o1 (centres undefined)	LANA-H2A inh 119 (no result: CAL PDZ FP-2)
CC(=O)n1cc(/C=N/NC(=O)c2ccccc2Cl)c2ccccc21	CAL PDZ FP-1 68 (no result: CaV13 ICDI inh)
COc1cccc(C(=O)N2CCC[C@@H]2C(=O)N2CCC[C@@H]2C(=O)NCc2ccccc2Cl)c1	none (no result: CAL PDZ FP-1, Keap1 Nrf2 FP, CAL PDZ FP-2, C-LANA FP, LANA-H2A inh)
